Changes are numbered by the printed parent chain. Values after ≈ are worked out from the molar mass of the structure shown.

For data set [1] the following is noted: pH 6.8 phosphate buffer at 20 °C; cited from earlier work.
The test system of another data set is HIV integrase. The following applies: in vitro assays; cited from earlier work.
A further data set deals with T1, UGT1A9 wild-type (Homo sapiens, UniProt O60656).
T1 sequence (O60656 26-530): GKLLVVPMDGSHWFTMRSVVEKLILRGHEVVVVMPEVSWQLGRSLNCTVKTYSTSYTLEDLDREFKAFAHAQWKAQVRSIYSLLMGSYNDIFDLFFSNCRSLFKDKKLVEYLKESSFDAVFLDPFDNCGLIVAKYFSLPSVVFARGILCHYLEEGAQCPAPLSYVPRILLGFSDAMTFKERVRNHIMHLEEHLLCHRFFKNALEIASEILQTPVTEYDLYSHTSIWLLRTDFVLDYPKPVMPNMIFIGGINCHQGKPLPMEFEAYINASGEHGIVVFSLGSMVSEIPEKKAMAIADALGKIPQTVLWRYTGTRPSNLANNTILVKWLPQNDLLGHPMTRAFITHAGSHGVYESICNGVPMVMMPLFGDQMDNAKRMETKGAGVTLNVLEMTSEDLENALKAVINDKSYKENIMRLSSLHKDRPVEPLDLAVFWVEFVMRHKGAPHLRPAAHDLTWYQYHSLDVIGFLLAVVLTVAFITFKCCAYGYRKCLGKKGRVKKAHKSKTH
Nature of the data set: CAB glucuronidation by UGT1A9 wild-type expressed in COS-7 cells. The format is in vitro ADME.

A further data set has as its system human liver microsomes. Nature of the data set: human liver microsome metabolism experiment. Format: in vitro ADME. The following applies: CAB 10 μM, microsomes 0.5 mg/mL, UDPGA, 60 min, 37 °C. In short, it runs like this:
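Pooled liver microsomes (50 mixed-sex donors, 0.5 mg/mL) were preincubated 5 min at 37 °C with test compound (10 μM) in 100 mM potassium phosphate, pH 7.4. A UGT reaction mixture containing 25 mM UDPGA plus alamethicin was added, and reactions ran 60 min at 37 °C. Acetonitrile quench, centrifugation, drying and methanol reconstitution followed. Glucuronide was detected by LC–MS/MS using the m/z 582 → 406 transition.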
For orientation: Liver microsomes are vesicles of endoplasmic reticulum, rich in cytochrome P450 enzymes.

Another data set has as its target T2, UGT1A9 R464G (Homo sapiens, UniProt O60656, R464G).
T2 sequence (O60656 26-530 R464G): T1 sequence (O60656 26-530) with R439G
The data set can be described thus: CAB glucuronidation by UGT1A9 R464G expressed in COS-7 cells. The format is in vitro ADME.

A further data set deals with T3, UGT1A1 P152T (Homo sapiens, UniProt P22309, P152T).
T3 sequence (P22309 26-533 P152T): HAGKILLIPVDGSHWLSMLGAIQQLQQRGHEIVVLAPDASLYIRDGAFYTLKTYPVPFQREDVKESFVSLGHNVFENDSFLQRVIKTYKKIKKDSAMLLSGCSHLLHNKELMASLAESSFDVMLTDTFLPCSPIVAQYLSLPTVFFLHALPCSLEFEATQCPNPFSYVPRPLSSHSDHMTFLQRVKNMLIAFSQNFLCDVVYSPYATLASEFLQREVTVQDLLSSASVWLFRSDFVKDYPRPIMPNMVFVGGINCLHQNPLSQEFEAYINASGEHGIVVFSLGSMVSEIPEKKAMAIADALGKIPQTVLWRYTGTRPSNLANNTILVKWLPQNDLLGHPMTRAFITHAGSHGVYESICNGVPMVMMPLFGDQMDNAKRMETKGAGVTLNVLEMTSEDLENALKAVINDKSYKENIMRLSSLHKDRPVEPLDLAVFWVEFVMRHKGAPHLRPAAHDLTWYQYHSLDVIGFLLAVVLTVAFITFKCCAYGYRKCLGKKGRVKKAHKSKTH
Nature of the data set: glucuronidation by UGT1A1 P152T expressed in COS-7 cells. Format: in vitro ADME. The following applies: 20 μM drug, 24 h, compared to wild-type UGT1A1.

For a further data set, the system named is UGT1A9. The following applies: reaction phenotyping; cited from earlier work.
In another data set the target is T4, UGT1A9 H217Y (Homo sapiens, UniProt O60656, H217Y).
T4 sequence (O60656 26-530 H217Y): T1 sequence (O60656 26-530) with H192Y
Nature of the data set: CAB glucuronidation by UGT1A9 H217Y expressed in COS-7 cells. Format: in vitro ADME.

The test system of another data set is human kidney microsomes. The data set can be described thus: human kidney microsome metabolism experiment. The settings on record: CAB 10 μM, microsomes 0.5 mg/mL, UGT cofactor, 60 min, 37 °C. Format: in vitro ADME.
A further data set has as its system UGT1A1. The following applies: reaction phenotyping; cited from earlier work.
The conditions of data set [2]: HPTN 077 participants, South Africa, Brazil, Malawi, United States; cited from earlier work.
For the next data set, the target named is T5, wild-type UGT1A1 (Homo sapiens, UniProt P22309).
T5 sequence (P22309 26-533): T3 sequence (P22309 26-533 P152T) with T127P
The data set can be described thus: glucuronidation by wild-type UGT1A1 expressed in COS-7 cells. Format: in vitro ADME. The following applies: 20 μM drug, 24 h.

As a reminder, the aqueous solubility is the concentration that dissolves in the medium under given conditions. `C[C@H]1CO[C@@H]2Cn3cc(C(=O)NCc4ccc(F)cc4F)c(=O)c(O)c3C(=O)N12` [CAB, Cabotegravir]: the aqueous solubility in data set [1] was 15 µg/mL (≈ 37 µM). In addition, in the data set on HIV integrase, the “efficacy of inhibition of integrase-catalyzed viral DNA strand transfer” value is recorded as “low or subnanomolar”. Further, the “formation of CAB-glucuronide by UGT1A9 wild-type” value at UGT1A9 wild-type (24 h incubation with CAB) is listed as “not observed”. Besides, the “CAB-glucuronide production by UGT1A9 wild-type” value on UGT1A9 wild-type (48 h treatment with CAB) is reported as “able to detect”. Also, in the data set with human liver microsomes, the “additional metabolites in human liver microsomes” value was “no additional metabolites of CAB were detected” and the “metabolite formed in human liver microsomes” value is reported as “identified as CAB-glucuronide”. Further, at UGT1A9 R464G (24 h incubation with CAB), the “formation of CAB-glucuronide by UGT1A9 R464G” value was “not observed”. Also, the “CAB-glucuronide production by UGT1A9 R464G” value on UGT1A9 R464G (48 h treatment with CAB) was “not detectable above the background”. For the same compound, the “glucuronidated metabolite in cells expressing UGT1A1 P152T” value (shortened to “glucuronidated metabolite”) at UGT1A1 P152T is “undetectable”. In the data set on UGT1A9, the “fractional contribution of UGT1A9 to CAB metabolism” value is listed as 0.33. Moreover, the “formation of CAB-glucuronide by UGT1A9 H217Y” value on UGT1A9 H217Y (24 h incubation with CAB) was “not observed”. For the same compound, at UGT1A9 H217Y (48 h treatment with CAB), the “CAB-glucuronide production by UGT1A9 H217Y” value was “able to detect”. For the same compound, in the data set on human kidney microsomes, the “metabolite formation in human kidney microsomes” value is reported as “observed the formation of CAB-glucuronide”. In addition, the “fractional contribution of UGT1A1 to CAB metabolism” value in the data set with UGT1A1 is 0.67. Besides, the tolerability result in [2] is reported as “well tolerated”. The “glucuronidation in cells transfected with wild-type UGT1A1” value on wild-type UGT1A1 is given as “readily glucuronidated”.
With `C[C@@H]1CCO[C@H]2Cn3cc(C(=O)NCc4ccc(F)cc4F)c(=O)c(O)c3C(=O)N12` [DTG, dolutegravir], the “glucuronidated metabolite” value on UGT1A1 P152T is “undetectable”. Moreover, the “glucuronidation in cells transfected with wild-type UGT1A1” value at wild-type UGT1A1 is reported as “readily glucuronidated”.
`CCc1c2c(nc3ccc(O)cc13)-c1cc3c(c(=O)n1C2)COC(=O)[C@]3(O)CC` [SN-38, 7-ethyl-10-hydroxycamptothecin]: the “glucuronidated metabolite” value on UGT1A1 P152T is reported as “marked reduction”.

The record behind these values is PMC7888308 (ACS Pharmacology & Translational Science, 2021).
